The results in this text go back to ChEMBL document CHEMBL1806414, “Synthesis and anticonvulsant activity of 7-phenyl-6,7-dihydro-[1,2,4]triazolo[1,5-a]pyrimidin-5(4H)-ones and their derivatives” (Eur J Med Chem, 2011).

Active and inactive are the calls of the source. No cut-off for these calls is given here.

Data set [1] is filed under the species Mus musculus. The data set is described as follows: Protective index, ratio of TD50 for neurotoxicity in Kunming mouse to ED50 for inhibition of MES-induced seizures in Kunming mouse. The format is functional.
A short description of data set [2]: Neurotoxicity in ip dosed Kunming mouse by rotarod test. Type of data set: toxicity, organism-based. The conditions noted are these: in vivo. Put shortly:
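Phase-II rotarod test in KunMing mice trained on a 3.2 cm rod at 10 rpm, DMSO vehicle. Groups of 10 mice got graded i.p. doses until at least three points fell within 10–90% minimal neurotoxicity, giving the median toxic dose.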
(In general: Falling from the rotarod earlier than controls is read as motor impairment.)

Data set [3] concerns Mus musculus. The data set is described as follows: Anticonvulsant activity against maximal electric shock-induced seizures in ip dosed Kunming mouse assessed as median effective dose. Type of data set: functional. In short, it runs like this: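 Phase-II MES test in KunMing mice (18–22 g), DMSO vehicle, corneal electrode stimulus 0.2 s. Groups of 10 mice got a range of i.p. doses until at least three points fell within 10–90% seizure protection, giving the median effective dose. Endpoint is abolition of tonic hind-leg extension.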

Data set [4] concerns Mus musculus. The experiment in a line: Neurotoxicity in Kunming mouse at 300 mg/kg, ip after 4 hrs. Conditions: in vivo. Details: dose 300 mg/kg, route intraperitoneal. The format is toxicity, organism-based. Put shortly:
(§1)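 Rotarod neurotoxicity in KunMing mice (18–22 g) trained on a 3.2 cm diameter rod at 10 rpm. Compounds in DMSO were given i.p. at 30, 100 and 300 mg/kg, three mice per dose, and tested at 0.5 h and 4 h after dosing.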

Data set [5] has as its system Mus musculus. The experiment in a line: Neurotoxicity in Kunming mouse at 100 mg/kg, ip after 4 hrs. Details: dose 100 mg/kg, route intraperitoneal. Type of data set: toxicity, organism-based. Conditions: in vivo. In short, it runs like this: as §1
Data set [6] concerns Mus musculus. The data set is described as follows: Neurotoxicity in Kunming mouse at 300 mg/kg, ip after 0.5 hrs. Type of data set: toxicity, organism-based. Also noted: dose 300 mg/kg, route intraperitoneal. Conditions: in vivo. Put shortly:
as §1

The subject of data set [7] is Mus musculus. The data set is described as follows: Neurotoxicity in Kunming mouse at 100 mg/kg, ip after 0.5 hrs. The format is toxicity, organism-based. Details: dose 100 mg/kg, route intraperitoneal. The conditions noted are these: in vivo. In short, it runs like this: as §1
The test system of data set [8] is Mus musculus. The data set is described as follows: Anticonvulsant activity in Kunming mouse assessed as protection against maximal electric shock-induced seizures at 300 mg/kg, ip measured after 4 hrs. The format is functional, organism-based. Also noted: dose 300 mg/kg. In short, it runs like this: (§2)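 KunMing mice (18–22 g), compounds dissolved in DMSO, given i.p. at 30, 100 and 300 mg/kg, three mice per dose. Current applied through corneal electrodes for 0.2 s at 0.5 h and 4 h after dosing. Protection is abolition of tonic hind-leg extension, scored as protected/tested.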

The test system of data set [9] is Mus musculus. The experiment in a line: Anticonvulsant activity in Kunming mouse assessed as protection against maximal electric shock-induced seizures at 100 mg/kg, ip measured after 4 hrs. Type of data set: functional, organism-based. Details: dose 100 mg/kg. Put shortly:
as §2

In data set [10] the test system is Mus musculus. The experiment in a line: Anticonvulsant activity in Kunming mouse assessed as protection against maximal electric shock-induced seizures at 30 mg/kg, ip measured after 4 hrs. The format is functional, organism-based. Also noted: dose 30 mg/kg. In short, it runs like this:
as §2

For data set [11], the system named is Mus musculus. The experiment in a line: Anticonvulsant activity in Kunming mouse assessed as protection against maximal electric shock-induced seizures at 300 mg/kg, ip measured after 0.5 hrs. The format is functional, organism-based. Also noted: dose 300 mg/kg. In short, it runs like this:
as §2

In data set [12] the test system is Mus musculus. The experiment in a line: Anticonvulsant activity in Kunming mouse assessed as protection against maximal electric shock-induced seizures at 100 mg/kg, ip measured after 0.5 hrs. The format is functional, organism-based. Details: dose 100 mg/kg. In short, it runs like this: as §2
Data set [13] deals with Mus musculus. The experiment in a line: Anticonvulsant activity in Kunming mouse assessed as protection against maximal electric shock-induced seizures at 30 mg/kg, ip measured after 0.5 hrs. Type of data set: functional, organism-based. Details: dose 30 mg/kg. In short, it runs like this: as §2

Regarding `O=C1CC(c2cccc(Br)c2)n2ncnc2N1` (stereo not drawn), the “Ratio TD50/ED50” value in data set [1] is listed as 7. Also, the TD50 in [2] was determined as 592 mg/kg. In addition, the ED50 in [3] worked out at 84.9 mg/kg. Besides, the Activity entry in data set [4], in data set [5], in [6] and in data set [7] was “Non-toxic” throughout. Moreover, the result in [8], in data set [9], in [10] and in data set [13] was inactive. Further, the result in [11] and in data set [12] was Active.
In the case of `O=C1CC(c2ccccc2)n2ccnc2N1` (stereo not drawn), in data set [1], the “Ratio TD50/ED50” value was 6.7. The compound further returned a TD50 in [2] of 458 mg/kg. The ED50 in data set [3] worked out at 68.2 mg/kg. Besides, the Activity result in [4], in [5], in [6] and in [7] was “Non-toxic” each time. Also, the result in data set [8], in [9], in [10] and in data set [13] was inactive. The result in data set [11] and in data set [12] was Active.
Turning to `O=C1CC(c2cccc(C(F)(F)F)c2)n2ncnc2N1` (stereo not drawn), the “Ratio TD50/ED50” value in data set [1] is given as 2.9. The TD50 in data set [2] stood at 158 mg/kg. For the same compound, the 50% effective dose (ED50) in [3] turned out to be 54.8 mg/kg. Also, the values for the Activity result in data set [4], in data set [5] and in [6] were “Non-toxic”, “Non-toxic” and “Toxic”, respectively. Besides, the outcome in data set [8], in data set [9], in data set [10] and in data set [13] was inactive. Also, the outcome in data set [11] and in [12] was Active.
As to `O=C1CC(c2ccccc2Br)n2nccc2N1` (stereo not drawn), the “Ratio TD50/ED50” value in data set [1] was determined as 3.4. Moreover, the TD50 in data set [2] is 132 mg/kg. In data set [3], the ED50 stood at 39.4 mg/kg. The Activity entry in data set [4] is “Non-toxic”; in data set [5], “Non-toxic”; in data set [6] it was “Toxic”. In addition, the result in data set [8], in data set [9], in [10] and in data set [13] was inactive. The result in data set [11] and in data set [12] was Active.
Regarding `O=C1CC(c2ccccc2Cl)n2nccc2N1` (stereo not drawn), the “Ratio TD50/ED50” value in data set [1] is 1.5. The same compound came in with a TD50 in data set [2] of 94.7 mg/kg. For the same compound, the 50% effective dose (ED50) in data set [3] came out at 63.4 mg/kg. Besides, the Activity result is given as “Non-toxic” in data set [4], “Non-toxic” in data set [5] and “Toxic” in data set [6]. The result in data set [8], in data set [9], in data set [10] and in data set [13] was inactive. The outcome in [11] and in [12] was Active.
Turning to `O=C1CC(c2ccccc2F)n2nccc2N1` (stereo not drawn), in data set [1], the “Ratio TD50/ED50” value is 2.5. The TD50 in data set [2] is 118 mg/kg. Further, in [3], the ED50 was found to be 47.3 mg/kg. Besides, the Activity entry is “Non-toxic” in data set [4], “Non-toxic” in data set [5] and “Toxic” in data set [6]. For the same compound, the result in data set [8], in data set [9] and in data set [10] was inactive. In addition, the outcome in [11] and in [12] was Active.

Usually TD50 stands for the 50% point of the dose-response relation for the toxic effect studied. A word on the ED50: it is the dose that gives a 50% effect, or the effect in half of the subjects.
